Hck-Nef inh = inhibitors of Nef-activated human Hck kinase, primary screen, biochemical, Z-Lyte FRET, 384-well, Hck-YEEI; Tyrosine-protein kinase HCK (Homo sapiens), P08631; Recombinant Hck-YEEI plus Nef, Z-Lyte FRET kinase assay; 220,000 compounds, 0.68% hits; inhibition, % at 20 µM; AID 463187, 2010;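 active = Hck-Nef kinase inhibition above about 50%, limit read from the data; inactive = inhibition below that limit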;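 note: 0% = DMSO with Hck plus Nef and 100% = Hck alone without Nef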
Target sequence (P08631 whole entry, looked up): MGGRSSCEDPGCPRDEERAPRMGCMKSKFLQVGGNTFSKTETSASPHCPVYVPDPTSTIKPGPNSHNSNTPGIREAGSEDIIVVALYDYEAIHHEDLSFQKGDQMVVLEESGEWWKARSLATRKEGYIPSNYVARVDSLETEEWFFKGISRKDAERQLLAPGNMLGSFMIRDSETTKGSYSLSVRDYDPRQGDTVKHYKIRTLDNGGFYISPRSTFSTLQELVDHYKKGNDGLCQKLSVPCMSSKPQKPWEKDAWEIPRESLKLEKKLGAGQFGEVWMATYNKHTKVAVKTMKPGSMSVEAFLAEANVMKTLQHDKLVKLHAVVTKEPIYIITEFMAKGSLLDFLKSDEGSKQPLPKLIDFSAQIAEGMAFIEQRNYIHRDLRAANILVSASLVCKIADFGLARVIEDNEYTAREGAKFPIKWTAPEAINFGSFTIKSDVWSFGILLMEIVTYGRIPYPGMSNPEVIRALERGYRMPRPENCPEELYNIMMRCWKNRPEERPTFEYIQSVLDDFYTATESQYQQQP
RanGTP-Impb inh = inhibitors of RanGTP-importin-beta interaction, primary screen, biochemical, FRET, CFP-Ran, YFP-importin-beta, homogeneous. Ran GTPase (GTP-bound) - importin-beta complex. cell-free CFP-Ran/YFP-importin-beta FRET ratio. inhibition, % (no concentration beside the values). 300,000 compounds, 1.1% hits. AID 2216, 2009;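 active = more than half of the replicate wells show a fall in the fluorescence ratio signal beyond about 16%, limit read from the data, passing the limit was not always enough; inconclusive = exactly half of the replicate wells pass the set limit; inactive = fewer than half of replicates pass the limit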;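 note: 0% = DMSO wells and 100% = Ran loaded with GDP instead of GTP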
Runt-CBFb FRET = inhibitors of RUNX1 Runt–CBFb binding, primary screen, biochemical, FRET, Cerulean-Runt, Venus-CBFb, uHTS; Cerulean-Runt/Venus-CBFb FRET ratio 530/480, 1 h; AID 1496, 2009; 220,000 compounds, 0.46% hits; inhibition, % at 20 µM; Runt-related transcription factor 1 (Homo sapiens) + Core-binding factor subunit beta …;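 active = inhibition over about 50% at 20 µM in the single-dose screen, limit read from the data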;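 note: 0% = DMSO wells and 100% = excess unlabeled CBFb competitor control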
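System: Cerulean-labeled Runt domain protein | Quantity: 100 nM of each labeled protein | Schedule: 1 h compound exposure, room temperature | Detection: Fluorescence energy transfer, 422 nm excitation, 530/480 nm emission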
Tb hexokinase = Trypanosoma brucei hexokinase 1 inhibitors, primary screen, biochemical, G6PDH-coupled NADH absorbance, MLSCN library; hexokinase 1 [Trypanosoma brucei]; recombinant TbHK1, G6PDH-coupled NADH A340; inhibition, % at 10 µM; 220,000 compounds, 0.11% hits; AID 1430, 2008;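 active = inhibition of 50% or more in the single-dose primary screen; inactive = inhibition below 50%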
14-3-3 Bad inh = inhibitors of 14-3-3 zeta/Bad binding, primary screen, biochemical, TR-FRET, bovine 14-3-3 zeta | 220,000 compounds, 0.71% hits | inhibition, % at 21.7 µM | TR-FRET 14-3-3zeta/Dy647-pBad peptide displacement, 1 h;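 active = inhibition above about 70%, limit read from the data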;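 note: 0% = full 14-3-3 plus peptide FRET controls and 100% = background without 14-3-3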
Runt-SMMHC FRET = inhibitors of RUNX1 Runt–CBFb-SMMHC binding, primary screen, biochemical, FRET, Cerulean-Runt, Venus-CBFb-SMMHC, uHTS; Cerulean-Runt/Venus-CBFb-SMMHC FRET ratio 530/480, 1 h; inhibition, % at 20 µM; 220,000 compounds, 0.74% hits; AID 1434, 2008;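 active = mean inhibition across duplicate retests at 20 µM reaching about 50%, limit read from the data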;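 note: 0% = DMSO wells and 100% = wells with excess untagged CBFb-SMMHC; inhibitors lower the FRET ratio by blocking Runt binding to CBFb-SMMHC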
* = called active by the depositor; ? = inconclusive; . = no result shown; [ ] = another dose, or the depositor's remark. Rows were chosen to be rich in hits. Some 2.2% of all compounds tested hit in one or more screens of this group.

SMILES	Hck-Nef inh	RanGTP-Impb inh	Runt-CBFb FRET	Tb hexokinase	14-3-3 Bad inh	Runt-SMMHC FRET
Cc1ccc(SC/C(O)=C(\C#N)c2nc3ccccc3s2)cc1	6.0	-5.9	2.5	-55.0	11.3	-1.9
COc1cccc(/C=N/NC(=O)COc2cccc3cccnc23)c1O	-0.8	-2.1	6.2	-3.8	-25.3	20.5
CCOc1cccc(NC(=O)/C(C#N)=C\c2cn(CC(=O)O)c3ccccc23)c1	.	27.8*	.	.	.	.
CCNc1nc(-c2cc(C)n(Cc3ccco3)c2C)cs1	24.9	-4.9	7.6	0.6	-16.1	-11.2
Cc1cc(O)c2c(c1)C(=O)c1cccc(O)c1C2=O	-5.6	.	6.6	3.3	21.9	-28.8
O=C(CSc1ccc2c(c1)OCCO2)Nc1ccc(N2CCOCC2)cc1	17.3	8.1	1.1	1.1	1.0	2.9
C#CCOCCOCCOCCNc1nc(N2CCN(C(=O)[C@H]([C@@H](C)CC)n3cc(CCCN=C(N)N)nn3)CC2)nc(N2CCN(C(=O)[C@H](C)n3cc(CCCN=C(N)N)nn3)CC2)n1	-2.5	4.1	2.0	3.4	75.1*	1.9
COC(=O)c1cc2c(=O)n3ccccc3nc2n(C)c1=N	.	.	12.6	.	.	41.9
O=C(c1nc2ccc(Cl)cn2c1CN1CCC[C@H]1CO)N1CCCCCCC1	.	22.1*	.	.	.	.
CCCCCn1c(N)c(-c2nc3ccccc3o2)c2c([N+](=O)[O-])nn(C)c(=O)c21	12.9	0.7	-4.0	2.3	77.0*[fluorescence artefact?]	2.3
O=C1/C(=C/c2cccs2)SC(=S)N1NS(=O)(=O)c1ccccc1	77.6*	-0.7	0.4	22.1	2.2	-4.4
CC(=O)N(C1=C(Cl)C(=O)c2ccccc2C1=O)C1CCCCC1	-39.5	4.0	33.1	10.6	-3.1	69.9*
O=C(CN1CCOCC1)N/N=C/c1ccc(-c2cccc(Cl)c2Cl)o1	-7.5	-1.2	-17.0	-89.4	77.4*	0.8
CCn1c(SCCN2CCCCC2)nnc1-c1ccc(S(=O)(=O)N2CCOCC2)cc1	0.3	2.6	-0.7	-6.5	74.6*	-0.7
CC1CCc2c(sc3ncn4c(SCC(=O)NCc5ccco5)nnc4c23)C1 (stereo not given)	-0.9	0.0	-2.7	-0.9	.	-0.7
O=C(O)CCCC(=O)N1CCN(c2nc(-c3ccccc3Cl)c3cc(Br)ccc3n2)CC1	.	35.4*	.	.	.	.
O=C(c1ccco1)[C@@H]1[C@@H]2C(=O)N(c3ccc(F)cc3)C(=O)[C@@H]2[C@H]2C=Cc3ccccc3N21	0.5	.	4.8	-5.0	88.8*[fluorescence artefact?]	-2.0
O=C(Nc1cccc(F)c1)NC1(C(=O)N2CCOCC2)CCCCC1	-0.5	-2.4	0.5	6.1	-6.1	-0.2
Cc1ccc(Nc2nnc(SC3CCOC3=O)s2)c(C)c1 (stereo not given)	-2.3	1.4	0.8	-1.3	79.7*	-1.4
Cc1onc(-c2ccccc2Cl)c1C(N)=O	6.8	0.4	1.0	-0.3	2.0	0.1
Cc1sccc1C1C(C#N)=C(N)SC(N)=C1C#N	17.4	68.1*	46.4	-14.6	0.8	40.7
Cc1ccc(N=c2oc3cc(O)ccc3cc2C(N)=O)cc1	45.9	180.8*	9.9	-4.8	-15.2	46.5
CC(C)CN(C(=O)c1ccc(S(=O)(=O)N2CCCC2)cc1)C1CCS(=O)(=O)C1 (stereo not given)	.	-2.2	.	.	.	.
COc1ccccc1-c1nn2c(-c3ccco3)nnc2s1	3.4	?	12.5	-13.0	88.8*	7.1
O=C(Nc1ccc2nc(-c3ccccn3)c(-c3ccccn3)nc2c1)N1CCOCC1	9.0	19.8*	24.7	-14.0	-9.9	33.6
